CHRM5 PAM: positive allosteric modulators of human muscarinic M5 receptor; activation, % at 3 µM; CHO-K1 hM5, Fluo-8 calcium, ACh EC20 PAM; 0% = ACh EC20, 100% = ACh EC100; P08912; 360,000 tested, 0.3% active;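 active = activation above the run cutoff, the mean activation of all test compounds plus 3 SD, cut at about 18% in these data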
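Measured by: Fluo-8 calcium fluorescence; material: human M5 receptor in CHO-K1 cells; schedule: Post-acetylcholine fluorescence recording 140 s; benchmarks: low control EC20 acetylcholine (0%), high control EC100 acetylcholine (100%); read-out: Max/basal fluorescence ratio as % of EC20–EC100 ACh window; compound: single dose, 3 µM nominal final test concentration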
M4 ag: CHRM4 agonism in calcium assay; P08173; CHO-K1 hM4/Gqi5, Fluo-8 calcium fluorescence; vehicle 0%, full acetylcholine response 100%; activation, % at 3 µM; 360,000 tested, 0.14% active; AID 624127;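 active = activation above the run mean over all test wells plus 3 SD, cut at about 32% in these data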;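 also: peak over basal fluorescence ratio per well then scaled between controls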
Target sequence (P08173 whole entry, looked up): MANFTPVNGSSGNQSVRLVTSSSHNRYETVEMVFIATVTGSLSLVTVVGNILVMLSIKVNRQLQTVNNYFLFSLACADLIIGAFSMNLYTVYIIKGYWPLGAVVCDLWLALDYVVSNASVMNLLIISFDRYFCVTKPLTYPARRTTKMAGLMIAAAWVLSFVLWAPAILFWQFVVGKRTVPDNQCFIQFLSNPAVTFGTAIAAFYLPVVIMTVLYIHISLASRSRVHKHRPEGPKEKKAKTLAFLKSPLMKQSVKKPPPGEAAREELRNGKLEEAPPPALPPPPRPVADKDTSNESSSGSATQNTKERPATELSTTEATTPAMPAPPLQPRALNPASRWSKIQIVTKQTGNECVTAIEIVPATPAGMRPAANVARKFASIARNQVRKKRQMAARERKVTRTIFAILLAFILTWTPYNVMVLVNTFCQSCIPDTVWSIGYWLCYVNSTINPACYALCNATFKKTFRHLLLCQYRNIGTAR
CHRM5 agonist: CHRM5 agonism in calcium assay; P08912; CHO-K1 hM5 cells, Fluo-8 calcium fluorescence; 0% DMSO wells, 100% maximal acetylcholine response; activation, % at 3 µM; 360,000 tested, 0.19% active; AID 624037;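 active = activation above the run's mean over test compounds plus 3 SD, cut at about 23% in these data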;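 also: signal is peak over basal fluorescence ratio across the kinetic read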
M4 PAM: positive allosteric modulators of human muscarinic M4 receptor | CHO-K1 hM4/Gqi5, Fluo-8 calcium fluorescence, ACh EC20; 0% = ACh EC20, 100% = maximal ACh | activation, % at 3 µM | 360,000 tested, 0.4% active;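 active = activation above its plate's cutoff, the mean activation of sample wells plus 3 SD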
M5 antag: CHRM5 antagonism in calcium assay. P08912. inhibition, % at 3 µM. CHO-hM5 cells, Fluo-8 calcium fluorescence, ACh EC80. 360,000 tested, 0.59% active;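 active = inhibition above a per-plate cutoff, the mean of that plate's test compounds plus 3 SD, cut at about 27% in these data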
M4 antag: antagonists of human muscarinic M4 receptor (CHRM4) | CHO-hM4 cells, ACh EC80, Fluo-8 calcium fluorescence | inhibition, % at 3 µM | 360,000 tested, 0.73% active;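 active = inhibition above its plate's cutoff, the mean inhibition of sample wells plus 3 SD, cut at about 27% in these data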
Numbers stand for hits; . = inactive. A selection: hits, their analogues and other compounds. The true share with any hit is near 1.8%.

SMILES	CHRM5 PAM	M4 ag	CHRM5 agonist	M4 PAM	M5 antag	M4 antag
CCCCCc1c(-c2ccc(OC)cc2)ncn1CCc1ccccc1OC	.	.	.	.	.	34
CCC(C#CCN1CCCCC1)(CC)OCCC#N	.	.	.	.	.	.
Cc1ccc(NC(=O)Cc2nn(C)c(=O)c3ccccc23)cc1F	.	.	.	.	.	33
Clc1cccc2sc(N3CCCC3)nc12	.	.	.	.	.	.
CC(=O)Nc1cccc(C(=O)N2CCN(Cc3ccccc3)CC2)c1	.	.	.	20	.	.
O=C1C(F)=CC(COC(c2ccccc2)(c2ccccc2)c2ccccc2)OC1n1cc(F)c(=O)[nH]c1=O (stereo not given)	.	.	.	.	.	34
Cc1ccc(C(=O)NNC(=O)c2ccc(-n3cncn3)c([N+](=O)[O-])c2)cc1	.	.	.	.	.	.
N#Cc1cnn(-c2ccc(F)cc2)c1N	19	.	.	.	.	.
Cc1csc(/C(C#N)=N/O)n1	.	.	.	.	.	.
Fc1ccc(-c2cc(C(F)(F)C(F)F)[nH]n2)cc1	.	.	32	.	.	.
COc1ccc(NC(=O)CSc2nnnn2C)c([N+](=O)[O-])c1	.	.	.	.	32	.
CCOc1ccccc1-c1cc(C(=O)Nc2ccc(C(=O)O)cc2)c2ccccc2n1	.	.	.	14	.	.
CCCCCCCCCn1c2c(c(=N)c3c1CCC3)CCCC2	.	.	.	.	58	63
Cc1cc(O)c(C(C)C)cc1NC(=O)Nc1ccc([N+](=O)[O-])cc1	.	.	.	.	.	.
c1ccc2c(c1)ncn2CCN1CCCCC1	19.7	.	.	.	.	.
CC(C)C1C(=O)N(Cc2cn(Cc3ccco3)nn2)CCS(=O)(=O)N1Cc1ccc(-c2cccc(N(C)C)c2)cc1 (stereo not given)	.	.	.	18	.	.
COc1ccccc1NC(=O)[C@@H]1CCCN1S(=O)(=O)c1ccc(Cl)cc1	.	.	.	.	.	.
Cc1cc([N+](=O)[O-])nn1CCC(=O)Nc1nccs1	18.3	.	.	.	.	.
CCNC(=S)NC1CC2CCC(C1)N2Cc1ccccc1 (stereo not given)	.	.	.	.	.	.
C=CCC(NC(=O)c1ccc(C#N)cc1)C(=O)NCCC (stereo not given)	18.9	.	.	.	.	.
O=C(Nc1nccs1)c1ncc(Cl)c(Cl)c1Cl	.	.	.	.	29.9	.
CCCC(=O)OCCNc1cc(Sc2nccn2C)c2nonc2c1[N+](=O)[O-]	.	.	.	.	.	36.5
CC1OC(C(C)(C)C)Cc2[nH][nH]c(=O)c21 (stereo not given)	.	.	.	.	.	.
Cc1cccc(C)c1C(=NCCCN(C)C)c1ccccc1	.	.	.	.	80	38
COc1ccc([C@@H]2CC=C(C(=O)O)[C@H](c3ccc(F)cc3)N2S(=O)(=O)c2ccccc2C)cc1	.	.	.	.	.	.
SMILES	CHRM5 PAM	M4 ag	CHRM5 agonist	M4 PAM	M5 antag	M4 antag
CC(Oc1ccc(C(C)(C)C)cc1)c1ccnc2nc(/N=C/N(C)C)nn12 (stereo not given)	.	.	.	.	.	44.0
CCCCn1c(N)c(N(CC)C(=O)c2ccc(Cl)c(Cl)c2)c(=O)[nH]c1=O	.	.	.	.	28	.
CCCc1cc2c(cc1N(C)S(=O)(=O)c1ccccc1)OCO2	.	.	.	.	28.0	.
CC(C)c1ccc(NC(=O)CSc2nc(=O)[nH]c3c2CCCC3)cc1	.	.	44.9	28.1	.	.
CCN(CC)c1ccc(C=Nc2cc(C)ccc2C)c(O)c1	.	.	.	25	.	.
Cc1nc2ccccc2c2c(N)cccc12	.	.	.	.	.	.
CCOc1cc(NCc2ccccc2)c2ncn(C(C)C)c2c1	.	.	.	.	.	.
Cc1c(C2(O)CCCCC2)[nH]c2cc(C(F)(F)F)ccc12	.	.	.	.	.	33
Cc1ccc(CNc2ncnc3cc(Cl)ccc23)cc1	.	.	.	.	35	.
COc1cc(/C=C2/C(=N)N3C(=NC2=O)SN=C3S(C)(=O)=O)ccc1OS(=O)(=O)c1ccc(C)cc1	.	.	.	.	.	.
COC(=O)CCCC1=CC2=CC(=O)C(C)(OC(=O)c3cccs3)C(=O)C2=CN1Cc1ccccc1 (stereo not given)	.	.	.	.	.	.
CCOC(=O)c1ccc(NC(=O)c2cccc(S(=O)(=O)N3CCN(C(C)=O)CC3)c2)cc1	.	.	.	.	.	.
O=S(=O)(Nc1ccc2c(c1)OCO2)c1cccs1	34	.	.	.	.	.
COc1cccc(-c2ncc3ccccc3c2COC(=O)c2ccc(F)cc2)c1	.	.	.	.	.	.
CC1(C(=O)NS(=O)(=O)C2CC2)CCCN(C(=O)c2ccccc2OC(F)(F)F)C1 (stereo not given)	.	.	.	.	.	.
CC1CC(C)CN(CCCNC(=O)c2ccc3c(c2)ncn3C2CCCC2)C1 (stereo not given)	.	.	.	.	.	.
O=C(NCC1OCCCN1S(=O)(=O)c1ccc(F)cc1)C(=O)NC1CCCC1 (stereo not given)	.	.	.	.	.	.
Cc1cccc(C)c1NC(=O)c1nc(S(=O)(=O)Cc2ccccc2)ncc1Cl	.	.	.	.	.	.
CCOC(=O)C1CCN(Cc2cc(Cl)c3ccccc3c2O)CC1	.	.	.	.	.	28.5
Cc1ccc(S(=O)(=O)N(CC(=O)NC2CC3CCC2C3)c2ccccc2)cc1 (stereo not given)	.	.	.	.	.	.
O=C(C[C@@H]1C/C=C\CCCC(=O)OC[C@@H]2CCCN2C1=O)N[C@@H](CO)Cc1ccccc1	.	.	.	.	.	.
Cc1ccc(Cn2c(SCCN3CCCCC3)nc3c2c(=O)n(C)c(=O)n3C)cc1	.	.	.	.	.	.
CCOc1ccc(NS(=O)(=O)c2ccc(C(=O)NCc3ccccn3)cc2)cc1	.	.	32.5	.	.	.
N=C1/C(=C\c2coc3ccc(O)cc3c2=O)C(=O)N=C2SC=CN12	.	49.7	65.2	.	.	.

Screens: PubChem BioAssay, The Scripps Research Institute Molecular Screening Center
